Measurements: ChEMBL document CHEMBL1151733, “Pirinixic acid derivatives as novel dual inhibitors of microsomal prostaglandin E2 synthase-1 and 5-lipoxygenase” (J Med Chem, 2008)
Active and inactive are the calls of the source. The calls are words filed in the database; no cut-off is given here.

Key:
[1] = target: T1, Prostaglandin E synthase (Homo sapiens) (UniProt O14684); assay: Inhibition of mPGES1 in human A549 cells assessed as inhibition of IL-1-beta-induced PGE2 formation at 10 uM by cell-intact assay; type: cell-based
T1 sequence (whole entry): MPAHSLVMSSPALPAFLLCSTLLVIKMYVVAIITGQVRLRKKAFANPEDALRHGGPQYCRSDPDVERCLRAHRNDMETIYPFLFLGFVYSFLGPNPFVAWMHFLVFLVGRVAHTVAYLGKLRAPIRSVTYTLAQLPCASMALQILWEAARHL
Method in brief: (§1)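 A549 cells stimulated with IL-1β for 72 h; 2 × 10⁶ cells in 0.5 mL PBS with 1 mM CaCl₂, preincubated with compound 10 min at 37 °C. Stimulated with 2.5 µM A23187, 1 µM AA and [³H]AA (18.4 kBq) for 15 min at 37 °C. Supernatant acidified; [³H]PGE₂ separated by SPE/RP-HPLC and counted by scintillation. Vehicle 0.1% DMSO; mean ± SE, n = 3.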

[2] = target: T2, Prostaglandin G/H synthase 1 (Ovis aries) (UniProt P05979); assay: Inhibition of ovine COX1 assessed as remaining activity at 10 uM relative to control
T2 sequence (whole entry): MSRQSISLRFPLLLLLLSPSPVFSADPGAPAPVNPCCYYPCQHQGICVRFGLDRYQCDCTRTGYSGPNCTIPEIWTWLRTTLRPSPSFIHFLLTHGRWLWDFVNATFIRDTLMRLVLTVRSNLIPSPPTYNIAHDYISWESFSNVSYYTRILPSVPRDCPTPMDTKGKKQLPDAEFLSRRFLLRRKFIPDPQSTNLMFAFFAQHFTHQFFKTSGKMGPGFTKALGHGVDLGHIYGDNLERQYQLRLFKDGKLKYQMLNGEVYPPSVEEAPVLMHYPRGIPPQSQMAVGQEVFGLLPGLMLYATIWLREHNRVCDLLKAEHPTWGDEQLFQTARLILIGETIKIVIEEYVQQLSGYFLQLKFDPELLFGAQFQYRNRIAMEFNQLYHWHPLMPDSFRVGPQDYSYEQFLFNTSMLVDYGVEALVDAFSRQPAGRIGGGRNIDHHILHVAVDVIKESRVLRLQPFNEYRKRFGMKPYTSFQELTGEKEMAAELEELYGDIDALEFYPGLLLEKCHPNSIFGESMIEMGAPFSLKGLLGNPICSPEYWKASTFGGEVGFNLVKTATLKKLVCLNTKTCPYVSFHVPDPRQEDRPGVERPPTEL
Method in brief: (§2)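 Ovine COX-1 (50 units) or human recombinant COX-2 (20 units) in 100 mM Tris pH 8 with 5 mM glutathione, 5 µM hemoglobin and 100 µM EDTA. Compound preincubation 5 min at 4 °C, then prewarming 60 s at 37 °C. AA added at 5 µM for COX-1 or 2 µM for COX-2, reacted 5 min at 37 °C. 12-HHT extracted and quantified by HPLC. Mean ± SE, n = 3.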

[3] = target: T1, Prostaglandin E synthase (Homo sapiens); assay: Inhibition of mPGES1 in human A549 cells assessed as inhibition of IL-1-beta-induced PGE2 formation at 5 uM by cell-intact assay; type: cell-based; method in brief: as §1
[4] = target: T3, Prostaglandin G/H synthase 2 (Homo sapiens, UniProt P35354); assay: Inhibition of human recombinant COX2; method in brief: as §2
T3 sequence (P35354 whole entry): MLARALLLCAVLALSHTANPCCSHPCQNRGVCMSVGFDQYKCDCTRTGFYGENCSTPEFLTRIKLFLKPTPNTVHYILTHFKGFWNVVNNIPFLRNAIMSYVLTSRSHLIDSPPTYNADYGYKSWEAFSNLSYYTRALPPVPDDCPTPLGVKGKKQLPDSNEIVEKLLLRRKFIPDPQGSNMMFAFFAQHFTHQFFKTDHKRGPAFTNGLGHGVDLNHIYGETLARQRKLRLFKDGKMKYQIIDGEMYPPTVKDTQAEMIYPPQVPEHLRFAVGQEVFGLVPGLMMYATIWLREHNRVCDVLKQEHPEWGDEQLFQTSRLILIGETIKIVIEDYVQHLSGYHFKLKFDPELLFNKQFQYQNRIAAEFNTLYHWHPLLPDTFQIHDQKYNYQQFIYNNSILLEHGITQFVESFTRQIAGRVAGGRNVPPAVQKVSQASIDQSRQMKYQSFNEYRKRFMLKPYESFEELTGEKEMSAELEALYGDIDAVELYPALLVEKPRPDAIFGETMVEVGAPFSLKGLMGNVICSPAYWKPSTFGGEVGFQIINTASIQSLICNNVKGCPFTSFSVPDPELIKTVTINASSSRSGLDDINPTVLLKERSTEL

[5] = target: T4, Polyunsaturated fatty acid 5-lipoxygenase (Homo sapiens, UniProt P09917); assay: Inhibition of 5-LO in PMNL cells; type: cell-based
T4 sequence (P09917 whole entry): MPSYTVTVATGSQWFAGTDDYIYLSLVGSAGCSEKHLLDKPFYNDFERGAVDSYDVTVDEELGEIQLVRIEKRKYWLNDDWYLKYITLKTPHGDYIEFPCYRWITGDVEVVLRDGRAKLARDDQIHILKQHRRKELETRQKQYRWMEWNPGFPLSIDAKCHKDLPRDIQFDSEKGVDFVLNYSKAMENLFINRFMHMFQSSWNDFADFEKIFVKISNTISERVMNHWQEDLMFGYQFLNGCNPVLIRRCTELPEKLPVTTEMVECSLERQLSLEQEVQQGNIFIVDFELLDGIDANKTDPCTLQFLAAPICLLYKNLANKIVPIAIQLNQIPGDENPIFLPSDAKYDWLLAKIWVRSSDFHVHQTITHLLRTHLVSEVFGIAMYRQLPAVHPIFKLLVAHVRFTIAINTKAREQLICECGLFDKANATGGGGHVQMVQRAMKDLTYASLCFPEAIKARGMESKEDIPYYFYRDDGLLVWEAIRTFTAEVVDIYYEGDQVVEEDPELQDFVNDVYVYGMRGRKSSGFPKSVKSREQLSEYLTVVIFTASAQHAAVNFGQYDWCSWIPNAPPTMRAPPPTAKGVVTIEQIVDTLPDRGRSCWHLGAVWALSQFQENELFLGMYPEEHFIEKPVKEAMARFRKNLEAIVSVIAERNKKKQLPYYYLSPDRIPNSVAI
Method in brief: (§3)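 Freshly isolated human PMNL from leukocyte concentrates of healthy donors, 5 × 10⁶ cells/mL in PBS pH 7.4 with 1 mg/mL glucose and 1 mM CaCl₂. Preincubated with compound 15 min at RT, then stimulated with 2.5 µM A23187 plus 20 µM AA for 10 min at 37 °C. Stopped with methanol; LTB₄, its all-trans isomers and 5-H(P)ETE quantified by HPLC with PGB₁ internal standard.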

[6] = target: T1, Prostaglandin E synthase (Homo sapiens); assay: Inhibition of PGES1 in human A549 cell microsome assessed as PGE2 formation at 10 uM by cell-free assay relative to control; parameters: scale not given: the % may be the effect or the level left
Method in brief: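 Microsomes from A549 cells grown with IL-1β (1 ng/mL, 72 h), diluted in 0.1 M potassium phosphate pH 7.4 with 2.5 mM glutathione. Compound or DMSO added 15 min before PGH₂ (20 µM final). Reaction ran 1 min at 4 °C and was stopped with FeCl₂/citric acid. PGE₂ isolated by C18 SPE, then RP-HPLC with UV at 195 nm against 11β-PGE₂ internal standard.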

[7] = target: T5, Polyunsaturated fatty acid 5-lipoxygenase (Homo sapiens) (UniProt P09917); assay: Inhibition of 5-LO in human PMNL cells at 10 uM relative to control; type: cell-based; method in brief: as §3
T5 sequence (whole entry): T4 sequence (P09917 whole entry)

[8] = target: T6, Prostaglandin G/H synthase 1 (Ovis aries, UniProt P05979); assay: Inhibition of ovine COX1; method in brief: as §2
T6 sequence (P05979 whole entry): T2 sequence (whole entry)

[9] = target: T1, Prostaglandin E synthase (Homo sapiens); conditions: A549, 33 uM

COc1ccc2c(c1)c(CC(=O)O)c(C)n2C(=O)c1ccc(Cl)cc1
Activity [1]: Active
Activity [2]: 19%

Cc1ccc(-c2cc(C(F)(F)F)nn2-c2ccc(S(N)(=O)=O)cc2)cc1
Activity [3]: Active

CC(C)c1ccc2c(c1)c(SC(C)(C)C)c(CC(C)(C)C(=O)O)n2Cc1ccc(Cl)cc1
IC50 [4]: > 10 µM
IC50 [5]: 0.09 µM
Activity [6]: 26%
Activity [7]: inactive
IC50 [8]: > 10 µM
inhibition [9]: 63%
